The values below come from ChEMBL document CHEMBL2046349, “Synthesis of pacidamycin analogues via an Ugi-multicomponent reaction” (Bioorg Med Chem Lett, 2012).

As usually defined, the IC50 is the concentration that inhibits the measured activity by half. The term MIC denotes the smallest concentration in the dilution series that meets the test's criterion for growth inhibition. Low values mean a more susceptible organism, high ones a less susceptible organism.

≈ marks a conversion by molar mass, not a printed value.

Assay [1] concerns the target T1, Phospho-N-acetylmuramoyl-pentapeptide-transferase (Staphylococcus aureus, UniProt P0C1R8).
T1 sequence (P0C1R8 whole entry): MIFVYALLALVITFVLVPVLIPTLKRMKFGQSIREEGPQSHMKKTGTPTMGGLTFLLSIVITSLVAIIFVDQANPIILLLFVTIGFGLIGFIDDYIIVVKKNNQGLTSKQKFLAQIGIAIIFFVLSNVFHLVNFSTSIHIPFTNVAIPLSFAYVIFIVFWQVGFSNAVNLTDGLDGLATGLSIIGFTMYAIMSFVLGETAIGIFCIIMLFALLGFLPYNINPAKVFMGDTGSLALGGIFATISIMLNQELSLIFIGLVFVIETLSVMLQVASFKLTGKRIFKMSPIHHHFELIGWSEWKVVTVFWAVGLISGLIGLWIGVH
Briefly: Inhibition of Staphylococcus aureus MraY using UDP-MurNAc-dansylpentapeptide substrate assessed as formation of dansylated lipid I incubated for 3 to 4 hrs by fluorometric assay. A digest of the protocol: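 Purified S. aureus MraY with UDP-MurNAc-dansylpentapeptide as substrate. Dansylated lipid I formation followed as fluorescence enhancement at ex 355 nm / em 535 nm. IC50 reported.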

The test system of assay [2] is Pseudomonas aeruginosa. Briefly: Antimicrobial activity against Pseudomonas aeruginosa PAO1 incubated at 35 degC for 20 hrs by microdilution broth method. Type of assay: functional. Conditions: PAO1, 20 h. A digest of the protocol: (§1)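 Broth microdilution per NCCLS in cation-adjusted Mueller-Hinton broth. Each compound serially diluted two-fold, and each […] inoculated at 5×10^4 CFU per 0.1 mL well. Plates incubated 35 °C for 20 h, then MIC scored.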
A general note: Dilution methods test growth across graded concentrations, often in twofold steps.

Assay [3] has as its system Pseudomonas aeruginosa. Briefly: Antimicrobial activity against Pseudomonas aeruginosa YYI65 (deltamexB) incubated at 35 degC for 20 hrs by microdilution broth method. It counts as functional. Conditions: YYI65, 20 h. An outline of the steps: as §1
Assay [4] concerns Pseudomonas aeruginosa. Briefly: Antimicrobial activity against Pseudomonas aeruginosa ATCC 25619 incubated at 35 degC for 20 hrs by microdilution broth method. Conditions: ATCC 25619, 20 h. Type of assay: functional. An outline of the steps:
as §1

Assay [5] concerns Pseudomonas aeruginosa. As to the kind of experiment: Antimicrobial activity against Pseudomonas aeruginosa SR 27156 incubated at 35 degC for 20 hrs by microdilution broth method. Type of assay: functional. Conditions: SR 27156, 20 h. An outline of the steps:
as §1

For `C[C@H](N)C(=O)N(C)[C@@H](C)[C@H](NC(=O)[C@H](C)NC(=O)N[C@@H](Cc1c[nH]c2ccccc12)C(=O)O)C(=O)N/C=C1\O[C@@H](n2ccc(=O)[nH]c2=O)[C@H](O)[C@@H]1O`, in assay [1], the IC50 is 42 nM. The MIC against Pseudomonas aeruginosa [2] came out at 32 µg/mL (≈ 44 µM); against Pseudomonas aeruginosa [3], 8 µg/mL (≈ 11 µM); against Pseudomonas aeruginosa [4], 16 µg/mL (≈ 22 µM); in the assay on Pseudomonas aeruginosa [5], 16 µg/mL (≈ 22 µM).

For the compound `C[C@H](N)C(=O)N(C)[C@@H](C)[C@@H](NC(=O)[C@H](C)NC(=O)N[C@@H](Cc1c[nH]c2ccccc12)C(=O)O)C(=O)N/C=C1\O[C@@H](n2ccc(=O)[nH]c2=O)[C@H](O)[C@@H]1O`, the IC50 in assay [1] came out at 4000 nM. The MIC against Pseudomonas aeruginosa [2], in the assay on Pseudomonas aeruginosa [3], against Pseudomonas aeruginosa [4] and with Pseudomonas aeruginosa [5] was greater than 32 µg/mL in each case.

With `C[C@H](NC(=O)N[C@@H](Cc1c[nH]c2ccccc12)C(=O)O)C(=O)N[C@H](C(=O)N/C=C1\O[C@@H](n2ccc(=O)[nH]c2=O)[C@H](O)[C@@H]1O)[C@H](C)N(C)C(=O)[C@H](Cc1cccc(O)c1)NC(=O)CN`, the IC50 in assay [1] was 22 nM. In addition, the minimal inhibitory concentration (MIC) in the assay on Pseudomonas aeruginosa [2] was greater than 32 µg/mL; against Pseudomonas aeruginosa [3] it was 16 µg/mL (≈ 18.2 µM); with Pseudomonas aeruginosa [4], 32 µg/mL (≈ 36.5 µM); against Pseudomonas aeruginosa [5], 16 µg/mL (≈ 18.2 µM).

In the case of `C[C@H](NC(=O)N[C@@H](Cc1c[nH]c2ccccc12)C(=O)O)C(=O)N[C@H](C(=O)N/C=C1\O[C@@H](n2ccc(=O)[nH]c2=O)[C@H](O)[C@@H]1O)[C@H](C)N(C)C(=O)[C@H](Cc1ccc(O)cc1)NC(=O)CN`, in assay [1], the IC50 was 4000 nM. Also, the MIC against Pseudomonas aeruginosa [2], in the assay on Pseudomonas aeruginosa [3], with Pseudomonas aeruginosa [4] and against Pseudomonas aeruginosa [5] was greater than 32 µg/mL throughout.

Turning to `C[C@H](NC(=O)N[C@@H](Cc1c[nH]c2ccccc12)C(=O)O)C(=O)N[C@H](C(=O)N/C=C1\O[C@@H](n2ccc(=O)[nH]c2=O)[C@H](O)[C@@H]1O)[C@H](C)N(C)C(=O)CN`, in assay [1], the IC50 amounted to 65 nM. For the same compound, the MIC in the assay on Pseudomonas aeruginosa [2], with Pseudomonas aeruginosa [3], in the assay on Pseudomonas aeruginosa [4] and in the assay with Pseudomonas aeruginosa [5] was greater than 32 µg/mL each time.

In the case of `C[C@H](NC(=O)N[C@@H](Cc1c[nH]c2ccccc12)C(=O)O)C(=O)N[C@@H](C(=O)N/C=C1\O[C@@H](n2ccc(=O)[nH]c2=O)[C@H](O)[C@@H]1O)[C@H](C)N(C)C(=O)[C@H](Cc1cccc(O)c1)NC(=O)CN`, the concentration for half-maximal inhibition (IC50) in assay [1] came to 650 nM. In addition, the MIC with Pseudomonas aeruginosa [2], with Pseudomonas aeruginosa [3], against Pseudomonas aeruginosa [4] and in the assay on Pseudomonas aeruginosa [5] was greater than 32 µg/mL throughout.

Take `C[C@H](NC(=O)N[C@@H](Cc1c[nH]c2ccccc12)C(=O)O)C(=O)N[C@@H](C(=O)N/C=C1\O[C@@H](n2ccc(=O)[nH]c2=O)[C@H](O)[C@@H]1O)[C@H](C)N(C)C(=O)[C@@H](Cc1cccc(O)c1)NC(=O)CN`: the IC50 in assay [1] was determined as 8900 nM. The MIC against Pseudomonas aeruginosa [2], with Pseudomonas aeruginosa [3], in the assay with Pseudomonas aeruginosa [4] and against Pseudomonas aeruginosa [5] was greater than 32 µg/mL throughout.

For the compound `C[C@H](N)C(=O)N(C)[C@@H](C)[C@H](NC(=O)[C@H](C)NC(=O)N[C@@H](Cc1c[nH]c2ccccc12)C(=O)O)C(=O)N/C=C1/C[C@@H](O)[C@H](n2ccc(=O)[nH]c2=O)O1` [PACIDAMYCIN D], in assay [1], the IC50 is 22 nM. The MIC with Pseudomonas aeruginosa [2] was 64 µg/mL (≈ 89.9 µM); in the assay on Pseudomonas aeruginosa [3], 16 µg/mL (≈ 22.5 µM); against Pseudomonas aeruginosa [4], 16 µg/mL (≈ 22.5 µM); in the assay on Pseudomonas aeruginosa [5], 16 µg/mL (≈ 22.5 µM).
